Several values for one entry are separate records, joined by “and”; a condition that tells them apart may be missing. Equal values may be shown once. Screen size: about 340,000 compounds; about 3,000 (0.88%) were called active. Only a selection was taken, and actives are over-represented in it overall. A number with no mark means an inactive call.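 How the source made its calls: active means inhibition above about 50% at 20 µM (limit read from the data); inactive means the rest.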
Biological target: Carboxy-terminal domain RNA polymerase II polypeptide A small phosphatase 1 (Homo sapiens) (UniProt Q9GZU7)
Sequence (Q9GZU7 76-261 limits assumed): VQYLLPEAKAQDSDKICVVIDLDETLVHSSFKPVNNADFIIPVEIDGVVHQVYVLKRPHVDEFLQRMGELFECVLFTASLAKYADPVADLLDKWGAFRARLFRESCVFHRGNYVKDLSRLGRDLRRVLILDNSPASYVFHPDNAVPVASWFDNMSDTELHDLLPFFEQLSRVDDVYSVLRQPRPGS
Test: inhibition of human SCP1 dephosphorylation activity – biochemical, colorimetric, uHTS, primary screen (AID 493091);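 further: plate controls were DMSO wells with enzyme for no effect and wells lacking enzyme for full effect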
Details: Recombinant Scp1, phosphopeptide, malachite green phosphate absorbance; at 20 µM; hits give high values
Outline: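 Incubation: 45 min enzyme reaction at room temperature / System: truncated SCP-1 phosphatase (76-261aa) / Reagent: Phospho 17-mer peptide substrate / Buffer or medium: Acidic Tris acetate buffer with magnesium and detergent / Signal: absorbance at 630 nm / Doses: one concentration, 20 µM, with 1.0% DMSO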

Row | Compound | inhibition
1 | COCCNC(=O)Nc1ccc2nc(-c3ccco3)c(-c3ccco3)nc2c1 | 79.6% (active)
2 | Cc1sc2nc(CSCC(=O)NC3CCCCC3)[nH]c(=O)c2c1C | 1.62%
3 | C[N+](C)(C)CCNC(=O)c1cc[n+](Cc2ccccc2)c(/C=N/O)c1 | 99.5% (active)
4 | O=C(NN1C(=O)C2C3C=CC(O3)C2C1=O)c1ccccc1 (centres undefined) | 56% (active)
5 | O=C(Oc1ccc(-c2nc(-c3ccccn3)no2)cc1)c1ccccc1 | 7.66%
6 | CCCCNc1nc2ccccc2nc1NS(=O)(=O)c1cccs1 | -7.43%
7 | Cc1cc(S(=O)(=O)N2CCOCC2)ccc1OCC(=O)N1CCOCC1 | 2.62%
8 | C=CCOc1ccc(/C=C/C(=O)OCC(=O)NC2CCCCCC2)cc1 | 22%
9 | COc1cccc(NC(=O)CN(C)C(=O)/C=C/c2cc(OC)ccc2OC)c1 | -9.57%
10 | Cc1ccc(NC(=S)N2CCN(c3ncccn3)CC2)cc1C | 4.95%
11 | Cc1ccc(NC(=O)CN2C(=O)NC(C)(c3ccc(Cl)cc3)C2=O)c(Br)c1 (centres undefined) | -3.83%
12 | COCCNC(=O)c1snc2ccc(Cl)cc12 | -6.6%
13 | COc1cccc(Cn2cc(/C=N/NC(=O)c3cc(O)cc(O)c3)c3ccccc32)c1 | -15.4%
14 | O=C(CNC(=O)c1cc2c(s1)CCC2)Nc1ccccc1Br | -7%
15 | Cc1cc2occ(CC(=O)NNC(=O)c3ccccc3F)c2cc1C | -10.5%
16 | C/C(CC(=O)Nc1ccc(Cl)cc1)=N\NC(=O)C(=O)NCCO | -2.46%
17 | Cc1ccc(S(=O)(=O)NCCC(=O)NNC(=O)C2COc3ccccc3O2)cc1 (centres undefined) | -1.94%
18 | O=C(NCCC1=CCCCC1)c1ccc(-n2cncn2)cc1 | 0.7%
19 | C[C@H](CO)N1C[C@H](C)[C@@H](CN(C)C(=O)NC2CCCCC2)Oc2ccc(NC(=O)c3ccncc3)cc2C1=O | 57.7% (active)
20 | CC(C)c1ccc(NC(=S)NNc2ccc(Cl)c(C(=O)O)c2)cc1 | 54.9% (active)
21 | CC1=CC(C)(C)N(C(=O)CSc2nnc(-c3ccccc3)o2)c2ccc(C)cc21 | -2.74%
22 | COc1ccc(OC)c(S(=O)(=O)NCCC(C)C)c1 | -1.08%
23 | O=C(NC(=S)Nc1ccc(Cl)c(C(=O)O)c1)c1cncc(Br)c1 | 5.31%

Row | Compound | inhibition
24 | O=C(CCC1CCCN(C(=O)Cc2ccc(F)cc2)C1)N1CCN(c2ccccn2)CC1 (centres undefined) | -6.06%
25 | Nc1ccc2nc3c(=O)[nH]c(=S)[nH]c3nc2c1 | 78.4% (active)
26 | CC1CN(S(=O)(=O)c2ccccc2)C(C)CN1S(=O)(=O)c1ccccc1 (centres undefined) | 15.5%
27 | O=C(Nc1nc(-c2ccco2)c(-c2ccco2)s1)c1ccco1 | -3.82%
28 | Cc1ccc(CN2CCN(c3ccccc3Cl)CC2)o1 | 51% (active)
29 | COc1ccc(/C=C/C(=O)OCC(=O)NC2CCCCCC2)cc1OC | 53% (active)
30 | O=C(COC(=O)/C=C/c1ccc(Br)o1)Nc1cccc(S(=O)(=O)N2CCOCC2)c1 | 56% (active)
31 | COc1ccc2[nH]c(C(=O)N3CCN(C)CC3)c(C)c2c1 | -4.55%
32 | O=C(CCC(=O)N/N=C/c1ccc(Br)o1)N/N=C/c1ccc(Br)o1 | 55% (active)
33 | CCCCCC(=O)Nc1ccc(S(=O)(=O)Nc2ccc(Cl)nn2)cc1 | 4.6%
34 | COc1ccccc1OCCNC(=O)C(CCSC)NC(=O)COc1ccccc1 (centres undefined) | -8.06%
35 | Cc1nnc(SCC2=C(C(=O)O)N3C(=O)C(NC(=O)Cn4nc(C)c(Cl)c4C)C3SC2)s1 (centres undefined) | 14.4%
36 | Cn1cnc([N+](=O)[O-])c1Sc1ccccc1 | -15.4%
37 | COC(=O)C1C(=O)NCC1c1ccc(OC)cc1 (centres undefined) | -1.05%
38 | O=C(COc1ccc(/C=N/NC(=O)c2ccc(O)cc2)cc1)Nc1ccc([N+](=O)[O-])cc1 | -4.15%
39 | CC1(C)CC(N2CCN(C(c3ccccc3)c3ccccc3)CC2)=CC(=[N+]2CCCCC2)C1 | 98.9% (active)
40 | COCCn1c(C)cc(C(=O)COC(=O)CNC(=O)c2ccco2)c1C | -7.15%
41 | Cc1ccc(CCCOC(=O)C[N+]2(C)CCCCC2)cc1 | 4.77%
42 | CC(C)NC(=O)C(c1ccc(F)cc1)N(C(=O)CCC(=O)Nc1ccccn1)c1ccccc1F (centres undefined) | -5.49%
43 | CC1=NN(C(=O)CCCc2ccccc2)C(O)(C(F)(F)F)C1 (centres undefined) | -2.98%
44 | O=C(N/N=C/c1ccco1)c1csc2c1CCCC2 | 0.11%
45 | CCc1ccc(C(=O)N2CCN(S(=O)(=O)c3sc(C(=O)O)c(C)c3C(=O)O)CC2)cc1 | 11.9%
46 | COc1c(C(C)C)oc2cc3oc(=O)ccc3cc12 | -9.44%

Row | Compound | inhibition
47 | Cc1ccsc1C(=O)NNC(=O)COc1ccc(Br)cc1 | -2.35%
48 | O=C(N/N=C/c1ccccc1O)C1CCCC1 | -10.5%
49 | Cc1noc(C)c1NC(=O)Nc1cccc2c1O[C@H](CN(C)C(=O)Nc1ccccc1)[C@@H](C)CN([C@H](C)CO)C2=O | -8.19%
50 | COc1ccc2oc(=O)cc(-c3cc4ccccc4o3)c2c1 | -1.71%
51 | O=[N+]([O-])c1ccc(N2CCOCC2)cc1 | -2.71%
52 | O=C(COc1ccc(Cl)cc1)Nc1ccccc1CO | -5.63%
53 | O=C(CCc1n[nH]c(=O)[nH]c1=O)N/N=C/c1ccc(Br)o1 | 2.94%
54 | Cc1cc(C)cc(C(=O)NC2C(=O)N3C(C(=O)O)=C(CSc4nnc(C)s4)CSC23)c1 (centres undefined) | 4.73%
55 | Cc1cc(NC(=O)[C@H](C)NC(=O)c2ccco2)ccc1Br | -11%
56 | C=C1c2c(Cl)ccc(O)c2C(O)=C2C(=O)[C@]3(O)C(O)=C(C(N)=O)C(=O)[C@@H](N(C)C)[C@@H]3[C@@H](O)C12 (some centres undefined) | 65.5% (active)
57 | O=C(COC(=O)[C@H](Cc1ccccc1)NC(=O)c1cccs1)Nc1cc(F)ccc1F | -10.5%
58 | O=C1c2ccccc2S(=O)(=O)N1Cc1c(F)cccc1Cl | -6.43%
59 | COc1ccc(N2CCN(C(=O)CSc3nc4cc(OC)c(OC)cc4cc3C#N)CC2)cc1 | 67.5% (active)
60 | CCCNC(=O)CCc1c(C)nc2c(c(C)nn2-c2ccccc2)c1C | -19%
61 | COc1ccc(S(=O)(=O)N2CCC(C(=O)N3CCCC3)CC2)cc1C | -3.35%
62 | Cn1c(=O)c2cc(S(=O)(=O)NCCC(=O)Nc3ccc(F)cc3F)ccc2n(C)c1=O | -3.26%
63 | CN(CCC1CCOCC1)Cc1cn[nH]c1-c1ccc(-c2ccccc2)cc1 | -1.75%
64 | COc1cccc(NC(=O)CN(C)C(=O)/C=C/c2cn(-c3ccccc3)nc2-c2cccs2)c1 | -11.8%
65 | O=C(Nc1cccc(F)c1)NC1CCCCCCC1 | -10.5%
66 | ON=C1/C(=N\O)CC2(C/C1=N/O)OCCO2 | 58% (active)
67 | COc1ccc(S(=O)(=O)N2CCN(C(=O)c3cc(C)oc3C)CC2)cc1 | -8.28%
68 | C=C1c2cccc(OC)c2O[C@H](C(=O)OCC)[C@@H]1CCCCCC | 101% (active)
69 | COC(=O)c1ccc(OC(=O)c2nn(C)cc2Cl)c(OC)c1 | 1.35%

Row | Compound | inhibition
70 | CCOC(=O)C1CCN(S(=O)(=O)c2c(C)noc2C)CC1 | -4.7%
71 | Cc1onc(-c2c(F)cccc2Cl)c1C(=O)Nc1cccc(S(=O)(=O)N2CCCCC2)c1 | -7.5%
72 | CC(=O)Nc1ccc(S(=O)(=O)NC(C)C(=O)OCCOc2ccc(F)cc2)cc1 (centres undefined) | -7.64%
73 | C#CCOc1ccc(/C=C2/C(=O)NN(c3ccccc3)C2=O)cc1OC | -4.73%
74 | O=C(Nc1cccc(F)c1)[C@@H]1CCCN1 | 67.8% (active)
75 | Cc1ccc(CN2CCN(Cc3cn(C)nc3-c3ccccc3)CC2CCO)o1 (centres undefined) | -12.6%
76 | COc1ccccc1CNC(=O)c1ccc(CS(=O)(=O)c2ccccc2)o1 | -4.06%
77 | COc1ccc(NC(=O)COC(=O)c2n[nH]c3ccccc23)c(OC)c1 | -9.82%
78 | CN(C(=O)CSc1nnc(-c2c[nH]c3ccccc23)o1)C1CCS(=O)(=O)C1 (centres undefined) | -5.57%
79 | O=C(Cc1ccc(Br)cc1)NCCc1ccccc1 | -9.76%
80 | CN(CCOc1ccccc1)C(=O)c1cc(-c2ccco2)nc2ccccc12 | 49%
81 | Cc1nnc(SCc2ccc(C(=O)c3ccc(Cl)cc3)o2)n1-c1ccccc1 | 7.29%
82 | CCOC(=O)CNC(=O)c1nn(-c2cccc(OC)c2)c(=O)c2ccccc12 | 1.07%
83 | O=C(COC(=O)c1cnccn1)Nc1cccc2ccccc12 | -9.56%
84 | N#CCC(=O)N/N=C/c1ccc(SCC(=O)Nc2ccccc2)o1 | -8.26%
85 | N/C(=N\OC(=O)N1c2ccccc2Sc2ccccc21)c1ccc(Br)cc1 | 69% (active)
86 | Cc1c(CCOC(=O)CC23CC4CC(CC(C)(C4)C2)C3)sc[n+]1Cc1ccc([N+](=O)[O-])cc1 | 12.7% and 5.4%
87 | Cc1ccc(C(=O)NNc2ncnc3ccccc23)cc1 | 5.78%
88 | N#Cc1c(N2CCCCC2)nc(N)c2c(N)nc(SCC(=O)O)cc12 | 65.9% (active)
89 | O=C(CNC(=O)C12CC3CC(CC(C3)C1)C2)OCC(=O)N1CCCCC1 | -0.76%
